Measurements pooled from the literature.
Lines come from different studies, so protocols differ.
Target: Glycogen synthase kinase-3 beta (GSK3B, Homo sapiens, UniProt P49841)

| Structure (SMILES) | test | conditions | quantity | value |
| --- | --- | --- | --- | --- |
| FC(F)c1nc2ccccc2n1-c1nc(N2CCOCC2)nc(N2CCOCC2)n1 | enzyme activity, inhibitor | 10 µM | remaining activity | 79% |
| COc1ccc(COc2ccc(Cc3cnc(N)nc3N)cc2OC)cc1 | cell-free assay | 0.5 µM | remaining signal | 97.8% |
| COc1cc(-c2coc3cc(O)c(OC)c(O)c3c2=O)cc(O)c1OC | enzyme activity, inhibitor, ADP detection | 100 µM | inhibition | 29% |
| CN(C)C1CCN(CC#Cc2nn(C3CCCC3)c3nc(NCc4ccccc4)ncc23)C1 (stereo not shown) | enzyme activity, inhibitor, FRET | 10 µM | inhibition | 7% |
| CCN(CC)CCNC(=O)c1c(C)[nH]c(/C=C2\C(=O)Nc3ccc(Cl)cc32)c1C | enzyme activity, inhibitor | 0.5 µM | remaining activity | 93.1% |
| CC(C)(C)c1nc2c(s1)c1nc(N)ncc1c1ccc(NS(=O)(=O)c3c(F)cccc3F)c(F)c12 | enzyme activity, inhibitor, radiometric | 1 µM | remaining activity | 91% |
| O=C(O)[C@H]1[C@H](Cn2nnc3ccccc3c2=O)CC[C@@H]1C(=O)c1ccc(OCCC2CCOCC2)cc1 | cell-free assay, competition with immobilised ligand | 1 µM | remaining binding | 100% |
| COc1cc(/C=C/C(=O)CC(=O)/C=C/c2ccc(O)c(OC)c2)ccc1O | enzyme activity, inhibitor | 1 µM | activity vs control | 105% |
| CCC(=O)N[C@H]1CC[C@@H](C(=O)N(C)c2ccc(-c3nc4ccccc4o3)cc2)C1 | cell-free assay, competition with immobilised ligand | 1 µM | remaining binding | 81% |
| Nc1[nH]nc2nc3ccccc3nc12 | enzyme activity, inhibitor | 0.5 µM | remaining activity | 99.7% |
| FC(F)(F)Oc1cccc(-c2cnc3ccc(-c4ccncc4)nn23)c1 | enzyme activity, inhibitor, radiometric | 5 µM | activity vs control | 98% |
| Oc1cccc(-c2nc(N3CCOCC3)c3oc4ncccc4c3n2)c1 | enzyme activity, inhibitor | 10 µM | remaining activity | 48% |
| Cc1cnc(NC2CCOCC2)nc1-n1cnc(C(=O)NC(CN)c2cc(F)cc(Cl)c2)c1 (stereo not shown) | enzyme activity, inhibitor, radiometric | 1 µM | remaining activity | 7% |
| CN1CCN(c2cnc3c(C4CCN(C(=O)c5ccc(OC(F)(F)F)cc5N)CC4)ncnc3c2)CC1 | cell-free assay, competition with immobilised ligand | 1 µM | remaining binding | 100% |
| COc1cc(Nc2cnc(C#N)c(O[C@H](C)CN(C)C)n2)ncc1-c1cnn(C)c1 | enzyme activity, inhibitor, radiometric | 1 µM | remaining activity | 90% |
| N#CCCc1ccc2c(c1)-c1[nH]c3ccc([N+](=O)[O-])cc3c1CC(=O)N2 | cell-free assay | 0.5 µM | remaining signal | 2.71% |
| OCc1ccccn1 | enzyme activity, inhibitor, ADP detection | 100 µM | inhibition | 4.4% |
| COc1cccc(CNC(=O)c2nc3scc(COCc4ccc(C(=O)O)cc4)c3c(=O)[nH]2)c1 | cell-free assay, competition with immobilised ligand | 1 µM | remaining binding | 62.6% |
| Cc1ccc(C(=O)Nc2ccc(CN3CCN(C)CC3)c(C(F)(F)F)c2)cc1C#Cc1cnc2cccnn12 | enzyme activity, inhibitor | 23.5 nM | remaining activity | 92% |

| Structure (SMILES) | test | conditions | quantity | value |
| --- | --- | --- | --- | --- |
| C[C@@H](c1cccc(C#N)c1)n1cc(Cl)cc(C(N)=O)c1=N | cell-free assay, competition with immobilised ligand | 1 µM | remaining binding | 88% |
| O=c1c2ccccc2[nH]c(=S)n1CCN1CCC(=C(c2ccc(F)cc2)c2ccc(F)cc2)CC1 | enzyme activity, inhibitor | 0.5 µM | remaining activity | 112% |
| CC(C)(O)[C@H]1CC[C@H](Nc2ccc3ncc(-c4cccc(C(F)(F)F)c4)n3n2)CC1 | enzyme activity, inhibitor | 1 µM | remaining activity | 81.6% |
| Cc1cc(NS(=O)(=O)c2ccc(N)cc2)nc(C)n1 | enzyme activity, inhibitor, ADP detection | 100 µM | inhibition | 11.7% |
| Cn1cc(Cl)c2c(Oc3c(F)cc(Nc4cc(Cl)nc(N)n4)cc3F)ccnc21 | cell-free assay, competition with immobilised ligand | 0.1 µM | remaining binding | 90% |
| O=Nc1c(-c2c(O)[nH]c3ccccc23)[nH]c2ccccc12 | cell-free assay | 0.5 µM | remaining signal | 27.3% |
| Cc1cccc(C)c1NC(=O)c1ccccc1C(=O)O | enzyme activity, inhibitor, ADP detection | 100 µM | inhibition | 18.9% |
| Cc1ccc(C(=O)NCc2ccsc2)cc1C#Cc1cn(C(C)C)c2ncnc(N)c12 | enzyme activity, inhibitor | 1 µM | activity vs control | 102% |
| O=c1cccc(C=Cc2ccc3c(c2)OCO3)o1 | enzyme activity, inhibitor, ADP detection | 100 µM | inhibition | 26.1% |
| CC(C)n1cnc2c(Nc3cccc(Cl)c3)nc(NCCO)nc21 | cell-free assay | 0.5 µM | remaining signal | 96% |
| Cc1cc(-n2nc(Cc3cc(F)cc(C(F)(F)F)c3)nc2C)ccc1C(N)=O | cell-free assay, competition with immobilised ligand | 1 µM | remaining binding | 98% |
| CC1CCc2c(N3CCC(O)CC3)c(F)cc3c(=O)c(C(=O)O)cn1c23 (stereo not shown) | enzyme activity, inhibitor, ADP detection | 100 µM | inhibition | 46.1% |
| Nc1ncnc2c1ncn2[C@@H]1O[C@H](COP(=O)(O)OP(=O)(O)OP(=O)(O)O)[C@@H](O)[C@H]1O | enzyme activity, substrate, radiometric |  | Km | 9.3 µM |
| N#C[C@@H]1C[C@@H]2C[C@@H]2N1C(=O)[C@@H](N)C12CC3CC(CC(O)(C3)C1)C2 | enzyme activity, inhibitor, ADP detection | 100 µM | inhibition | 8.2% |
| O=C1Nc2ccc(Cl)cc2C1=Cc1cc(Cl)c(O)c(Cl)c1 | cell-free assay | 0.5 µM | remaining signal | 80.8% |
| Cc1sc(C(=O)NC2COC2)cc1-n1cc(NC(=O)Nc2c(F)cccc2Cl)cn1 | enzyme activity, inhibitor | 10 µM | remaining activity | 94.9% |
| CN1CCOC(c2ccccc2)c2ccccc2C1 (stereo not shown) | enzyme activity, inhibitor, ADP detection | 100 µM | inhibition | 12.9% |
| CCCOc1ccc([C@H]2[C@H](C(=O)O)[C@@H](c3ccc4c(c3)OCO4)CN2CC(=O)Nc2c(CC)cccc2CC)cc1 | cell-free assay, competition with immobilised ligand | 1 µM | remaining binding | 73% |
